“And” between values parts separate entries of the source, which are not always exact repeats. Equal values may be shown once. “Also recorded” adds a separate entry of the source. Read-outs that look alike come from different tables or passages of the source. Marks after values point to notes of the source that are not given here.
Legend:
[1] = cited from earlier work
[2] = Radiation dose of other ^18F-labeled radioligands; assay type: in vivo; conditions: approximate effective dose calculated from the reported doses of individual organs
[3] = system: glutathione S-transferase; conditions: both in vitro and in vivo, via glutathione S-transferase, ref [16]; cited from earlier work
[4] = Radiation absorbed doses by Medical Internal Radiation Dose scheme; assay type: in vivo, humans
How it was run: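 Mean residence times of seven subjects were entered for a 70-kg adult male model. Red marrow residence came from the lumbar vertebrae, with all vertebral activity assigned to marrow, × 100/11.7. […] Bladder used the dynamic model with a 2.4-h voiding interval. Maximal injectable activity was derived from dose per MBq against the annual dose limits.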

[5] = assay type: in vivo, humans
[6] = Whole-body PET biodistribution after intravenous injection of ^18F-SP203; assay type: in vivo, humans
How it was run: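 Seven healthy volunteers (3 female, 4 male) received 141±41 MBq i.v. 2-D dynamic whole-body PET covered seven 15-cm bed positions (head to upper thigh) in 16 frames (15 s–4 min), 300 min total, including three 30-min rest periods. OSEM reconstruction with attenuation and scatter correction. Regions were drawn per coronal slice (high-uptake organs) or on summed slices (low-uptake). Uptake was expressed as % injected activity, mean±SD.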

[7] = Residence times of source organs from whole-body imaging; assay type: in vivo, humans; conditions: mean±SD
How it was run: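 Residence time = area under each organ's time–activity curve (fraction of injected activity). Decay correction was removed and recovery correction applied (first-frame body activity vs dose-calibrator value). Area was trapezoidal to end of imaging, then physical decay only to infinity. Right-lung activity was scaled by the lung mass ratio 1:1.87. Organs spanning beds used the timing of their main bed position.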

mGluR5 = conditions: late time points; ref [3]; cited from earlier work
[8] = ref Communication from R.M. Kessler

COC(=O)[C@H]1[C@@H](c2ccc(I)cc2)C[C@@H]2CC[C@H]1N2CCC[18F] [^18F-FPCIT]
Dose to red marrow ([1]; ref [25]): 5.1 μSv/MBq | Effective dose ([2]; ref [25]): ~8.6^a μSv/MBq

Fc1ncccc1OC[C@@H]1CCN1 [^18F-Fluoro-A-85380]
Dose to red marrow ([1]; ref [23]): 14.1 μSv/MBq | Effective dose ([1]; ref [23]): 23.7 μSv/MBq

C[C@]12CCC(=O)C[C@@H]1CC[C@@H]1[C@@H]2CC[C@]2(C)[C@@H](O)[C@@H]([18F])C[C@@H]12 [^18F-Fluorodihydrotestosterone]
Dose to red marrow ([1]; ref [20]): 18.7 μSv/MBq | Effective dose ([2]; ref [20]): ~12.5^a μSv/MBq

C=CCN1CCC[C@H]1CNC(=O)c1cc(CCC[18F])cc(OC)c1OC [^18F-Fallypride]
Dose to red marrow [1, 8]: 19.5 μSv/MBq | Effective dose [1, 8]: 21.1 μSv/MBq

N#Cc1cc(F)cc(C#Cc2csc(C[18F])n2)c1 [^18F-SP203, 3-fluoro-5-(2-(2-^18F-(fluoromethyl)-thiazol-4-yl)ethynyl)benzonitrile]
Defluorination in rat brain [3]: defluorinated | Maximal injectable activity per year ([4]; Europe, effective dose limit 10 mSv per year): no more than 562 MBq | Radiation dose, brain [4]: 127.0 mrem/mCi | Radiation dose, brain ([4]; standard reference man): 34.5 μSv/MBq | Pharmacological effects during the 5-h scan ([5]; 141±41 MBq (1.9±1.0 nmol SP203) i.v., subject reports, ECG, blood pressure, pulse rate, respiration rate): no pharmacological effects | Effects in blood and urine tests ([5]; acquired 7 to 24 h after radioligand injection): no effects were noted | Time of peak uptake in brain, kidneys, lungs, heart and spleen ([6]; after injection): ≤ 8 min | Distribution of radioactivity in the skeleton ([6]; bone structures with vs without red marrow): most of the radioactivity was in bone structures that contain red marrow and not in those without red marrow; also recorded: the majority of activity in the human skeleton was in the red marrow rather than in bone itself; also recorded: most of the radioactivity was in bone structures that contain red marrow and not in bones without red marrow | Peak uptake in brain ([6]; brain, seven healthy humans, i.v.): 11 % of injected activity | Radioactivity accumulated in gallbladder (asymptote / maximum) ([6]; gallbladder): 0.9 % of injected activity | Time to reach asymptote / maximum in gallbladder ([6]; gallbladder): ≤ 100 min | Peak uptake in heart ([6]; heart): 3.4 % of injected activity | Defluorination in humans ([6]; judged from distribution of radioactivity in bone structures with various proportions of bone and red marrow): undergoes little defluorination | Peak uptake in liver ([6]; liver, seven healthy humans, i.v.): 12.8±3.4 % of injected activity | Peak uptake in lungs ([6]; lungs): 4.7 % of injected activity and 4.7±1.5 % of injected activity | Radioactivity accumulated in red marrow (asymptote) ([6]; red marrow): 14 % of injected activity | Time to reach asymptote in red marrow ([6]; red marrow): ≤ 100 min | Residence time, brain ([7]; brain, seven subjects): 0.192 h and 0.192 ± 0.048 h | Residence time, gallbladder ([7]; gallbladder, seven subjects): 0.018 h and 0.018 ± 0.009 h | Residence time, heart ([7]; heart, seven subjects): 0.024 h and 0.024 ± 0.008 h | Residence time, kidney ([7]; kidney, seven subjects): 0.037 ± 0.004 h | Residence time, liver ([7]; liver, seven subjects): 0.091 h and 0.091 ± 0.015 h | Residence time, lungs ([7]; lungs, seven subjects): 0.065 h and 0.065 ± 0.017 h | Residence time, red marrow ([7]; red marrow (from lumbar vertebrae x 100/11.7)): 0.307 h and 0.307 ± 0.063 h | Residence time, remainder of body ([7]; remainder of body): 1.585 ± 0.147 h | Residence time, spleen ([7]; spleen, seven subjects): 0.014 h and 0.014 ± 0.004 h | Radioactivity in the skull in human brain imaging (mGluR5): moderate uptake of radioactivity in the skull; also recorded: moderate amount of radioactivity accumulation in the skull

CNc1ccc(-c2nc3ccc(O)cc3s2)cc1[18F] [^18F-GE067]
Dose to red marrow ([1]; ref [22]): 15.3 μSv/MBq | Effective dose ([1]; ref [22]): 33.8 μSv/MBq

FC(F)(F)c1nnnn1-c1ccc(OC[18F])c(CN[C@H]2CCCN[C@H]2c2ccccc2)c1 [^18F-SPARQ]
Dose to red marrow ([1]; ref [7]): 15.8 μSv/MBq | Effective dose ([1]; ref [7]): 29.3 μSv/MBq

N[C@@H](Cc1cc(O)c(O)cc1[18F])C(=O)O [^18F-FDOPA]
Dose to red marrow ([1]; ref [24]): 10.5 μSv/MBq | Effective dose ([1]; ref [24]): 19.9 μSv/MBq

Cc1cn([C@H]2C[C@H]([18F])[C@@H](CO)O2)c(=O)[nH]c1=O [^18F-Fluorothymidine]
Dose to red marrow ([1]; ref [19]): 24.0 μSv/MBq | Effective dose ([2]; ref [19]): ~15.5^a μSv/MBq

COC(=O)[C@H]1[C@@H](c2ccc(Cl)cc2)C[C@@H]2CC[C@H]1N2CC[18F] [^18F-FECNT]
Dose to red marrow ([1]; ref [21]): 16.1 μSv/MBq | Effective dose ([1]; ref [21]): 15.8 μSv/MBq
